High-throughput results from PubChem.
Sampled rows, rich in hits. Any-hit rate of the full collection: about 6.7%.
GRIN3A LBD mod – modulates the human NR3A ligand-binding domain. NR3A LBD differential scanning fluorimetry, Tm shift; 0% = protein alone, 100% = glycine-bound protein. Tm shift relative to glycine control, % at 25 µM. 340,000 tested, 2.5% active. AID 1259313;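 active means melting temperature shift of at least 10% of the positive control shift, at one fixed dose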
T cruzi inh – blocks replication of Trypanosoma cruzi; AID 1885; T. cruzi beta-gal in NIH3T3, luminescence, 90 h; 300,000 tested, 1.4% active; inhibition, % (test concentration not listed);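 active means mean inhibition across valid replicates above about 55%, limit read from the data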;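 further: signal also drops with host cell toxicity which is not excluded here; higher percent means less beta-gal luminescence so fewer parasites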
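System – NIH/3T3 host cells with β-galactosidase reporter T. cruzi · Doses – single 50 nL compound addition per well in DMSO · Reagent – 5000 T. cruzi trypomastigotes/well · Medium – Low-serum DMEM with 2% FBS · Timing – ≥90 h infection period, 3 h prior cell attachment · Evaluation – parasite load inhibition, % · Technique – GalScreen luminescence, 60 min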
CSC inhib – blocks cancer stem cells; inhibition, % at 7.5 µM; cancer stem cell-like cells viability, luminescence; 300,000 tested, 1.1% active; AID 2717; in the data active means inhibition above about 75%; tested in HMLE shEcad cells
CHOP inhibitor – inhibitors of CHOP induction in ER stress response. 220,000 tested, 3.8% active. inhibition, % at 10 µM. CHO-K1 CHOP-promoter luciferase, tunicamycin-induced, 15-18 h;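 active means compounds that reduced the stress-induced luciferase reporter signal by more than about 70% of percent inhibition, limit read from the data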
PREPL inh – inhibits the human prolyl oligopeptidase-like enzyme | Q4J6C6 | recombinant PREPL, fluorescence polarization activity-based probe | inhibition, % at 5.96 µM | 320,000 tested, 0.68% active; in the data active means inhibition above about 43%
Beta cell apopt – beta cell apoptosis inhibition | INS-1E cytokine-induced death, ATP luminescence, 48 h; percent of positive-control rescue, neutral wells zero | protection from apoptosis, % (no concentration beside the values) | 300,000 tested, 0.8% active | AID 435005;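 active means Every replicate reaches about 75%, or at least half do and their mean reaches it too, limit read from the data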;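 further: higher means more ATP so stronger rescue from cytokine killing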
Of the large screens only hits and unclear results are named; the others gave an inactive call.

O=C(Nc1ccc2nc(-c3ccccc3)[nH]c2c1)c1cccs1	GRIN3A LBD mod 30 (no result: CHOP inhibitor)
COc1cc2ccc3c(CCN(C)C)cc(OC)c(OC)c3c2cc1OC	none (no result: CHOP inhibitor, Beta cell apopt)
Cc1ccc(-n2cnc3c(=O)[nH]cnc32)cc1[N+](=O)[O-]	none (no result: T cruzi inh, CSC inhib, CHOP inhibitor, PREPL inh, Beta cell apopt)
COc1ccc(OCCn2cc(/C=N/NC(=O)c3ccncc3)c3ccccc32)cc1	none
COc1ccc(NS(=O)(=O)c2ccc(-n3nnc4ccccc43)c([N+](=O)[O-])c2)cc1	none
CN(/N=C/c1ccc2c(c1)OCO2)c1ccccc1	GRIN3A LBD mod 10.8
Cc1ccc(Cl)cc1N1CCN(C(=O)CCS(=O)(=O)c2ccc3c(c2)NC(=O)CO3)CC1	none (no result: CHOP inhibitor)
CCOc1cc(CNc2ccc3c(c2)OCCO3)cc(Br)c1OC	CSC inhib 78
CCSc1nsc(NC(=O)Nc2cccc(F)c2)n1	GRIN3A LBD mod 31.9, CSC inhib 93.3 (no result: CHOP inhibitor, Beta cell apopt)
CCN(CC(=O)Nc1c(F)cccc1F)C(=O)C1(c2ccccc2)CC1	none (no result: CHOP inhibitor)
CC(C)C[C@H](NC(=O)C1(c2ccccc2)CCN(C(=O)[C@H]2CSCN2C(=O)OC(C)(C)C)CC1)C(=O)O	GRIN3A LBD mod 14
CCOC(=O)c1cc2nc(Nc3ccc(OC)cc3)sc2s1	GRIN3A LBD mod 15, CHOP inhibitor 70
NC(N)=NC(N)=Nc1ccc2ccccc2c1	none
CC(=O)Nc1ccc(NC(=O)C(C)Sc2n[nH]c(=O)n2Cc2ccccc2)cc1 (configuration not stated)	none (no result: CHOP inhibitor)
COC(=O)c1ccc(Sc2ccc(C)cc2)c(N)c1	none
COC(=O)c1cc2ccc(OC)c(OC)c2c(=O)s1	none
CCC(C)c1ccc2oc(-c3ccc(NC(=O)Cn4cnc5c(=O)n(C)c(=O)n(C)c54)cc3)nc2c1 (configuration not stated)	GRIN3A LBD mod 23, CHOP inhibitor 79
O=C(COc1ccc(Cl)cc1)Nc1nnc(-c2ccc3c(c2)CCCC3)o1	CHOP inhibitor 87 (no result: Beta cell apopt)
CN(Cc1ccc(F)cc1)S(=O)(=O)c1nnc(NC(=O)c2ccccc2)s1	none (no result: CHOP inhibitor)
COCCCNC(=O)c1ccc2c(=O)n(Cc3ccc4c(c3)OCO4)c(=S)[nH]c2c1	GRIN3A LBD mod 11.7
O=[N+]([O-])c1ccc(Cl)c(S(=O)(=O)Nc2cccc(-c3ccc(N4CCCC4)nn3)c2)c1	GRIN3A LBD mod 15.9 (no result: CHOP inhibitor, Beta cell apopt)
COc1cccc(-c2nc(CS(=O)(=O)CC(=O)Nc3c(C)cccc3C)c(C)o2)c1	none
CCC(=O)NC(/C=C/c1ccccc1)c1cc([N+](=O)[O-])c2cccnc2c1O (configuration not stated)	CSC inhib 151, Beta cell apopt 77 (no result: GRIN3A LBD mod)
N#Cc1cnc2c(-c3ccccc3)c(-c3ccccc3)nn2c1N	CHOP inhibitor 78
C/C(CC(C)C)=N/Nc1ccc([N+](=O)[O-])cc1[N+](=O)[O-]	none
COc1ccc(N2CCN(S(=O)(=O)c3cn(C)c(=O)n(C)c3=O)CC2)cc1	none
Cc1ccc(C(=O)NC(=S)Nc2ccc(CN3CCCCC3)cc2)c(C)c1	T cruzi inh 60
CC1CCN(C(=O)c2cc3nc(-c4ccccc4)cc(-c4ccccc4)n3n2)CC1	CHOP inhibitor 75.3
O=C(N/N=C/c1ccc(-c2cccc([N+](=O)[O-])c2)o1)c1ccccc1O	GRIN3A LBD mod 19.3
O=C(Nc1ccc([N+](=O)[O-])cc1)C(Cc1ccccc1)N1C(=O)c2cccc3cccc(c23)C1=O (configuration not stated)	GRIN3A LBD mod 11 (no result: Beta cell apopt)
COC(=O)C1=C(O)/C(=C\c2ccc(CNC(=O)C(=O)Nc3ccc(C)cc3)o2)N=C1C	none
Cc1ccc(-c2csc3ncn(-n4c(C)ccc4C)c(=O)c23)o1	CHOP inhibitor 79
COc1ccc2cc(/C=C/C(=O)N3CCN(CC(=O)N4CCCCCC4)CC3)ccc2c1	none (no result: CHOP inhibitor)
C[C@H](CO)N1C[C@H](C)[C@@H](CN(C)S(=O)(=O)c2ccc(F)cc2)Oc2ccc(NC(=O)Nc3ccc(C(F)(F)F)cc3)cc2C1=O	GRIN3A LBD mod 10.9, CSC inhib 87.4 (no result: T cruzi inh, CHOP inhibitor)
O=C(Nc1ccccc1)c1nnsc1S(=O)c1ccc(Cl)cc1 (configuration not stated)	CSC inhib 106.2, CHOP inhibitor 75.1
Cc1cc(NC(=O)CSc2cn(CC(=O)N(C(C)C)C(C)C)c3ccccc23)no1	none (no result: CHOP inhibitor)
Cc1ccc(Cl)cc1N1CCN(C(=O)c2cn(C)c(=O)c3c2c2ccccc2n3C)CC1	CSC inhib 88, CHOP inhibitor 79 (no result: Beta cell apopt)
Clc1ccc(OCCCCCN2CCCC2)c(Br)c1	T cruzi inh 68.0
CCOc1ccc2[nH]c(=O)c(CN(Cc3cccs3)Cc3nnnn3C(C)(C)CC)cc2c1	T cruzi inh 58
